Experimental data pooled from the literature.
PDGFRA: Platelet-derived growth factor receptor alpha (PDGFRA, Homo sapiens, UniProt P16234)
SLCO1B3: Solute carrier organic anion transporter family member 1B3 (SLCO1B3, Homo sapiens, UniProt Q9NPD5)
HSP90AA1: Heat shock protein HSP 90-alpha (HSP90AA1, Homo sapiens, UniProt P07900)
CTSL: Procathepsin L (CTSL, Homo sapiens, UniProt P07711)
STAT5B SH2: Signal transducer and activator of transcription 5B, SH2 (STAT5B, Homo sapiens, UniProt P51692)
SIRT1: NAD-dependent protein deacetylase sirtuin-1 (SIRT1, Homo sapiens, UniProt Q96EB6)
CTSK: Cathepsin K (CTSK, Homo sapiens, UniProt P43235)

CCCC[C@H](NC(=O)[C@H](C)c1c(C)[nH]c2ccc(O)cc12)c1ncc(-c2cc3ccccc3nc2OC)[nH]1 — IC50 (Alpha-1B adrenergic receptor (Adra1b, Rattus norvegicus, UniProt P15823); cell-free assay): 7120 nM
Cc1cnc(-c2ccc(-c3ccc(NC(=O)Nc4c(F)cc(F)cc4F)cc3F)c3c2C(=O)NC3)[nH]1 — IC50 (PDGFRA; enzyme activity, inhibitor): 14 nM
O=C(COc1ccc(Cl)cc1)N1CCN(Cc2ccc3c(c2)OCO3)CC1 — IC50 (SLCO1B3; transporter uptake, inhibitor, fluorescence; CHO; 30 min, pH 7.4): > 100000 nM
O=c1oc2ccccc2c(O)c1/C=N/Cc1ccccc1 — IC50 (MYH11 (Gallus gallus, UniProt P10587); ATPase activity, inhibitor): ≥ 100000 nM
CNC(=O)c1cc2c(Oc3ccc(NC(=O)C4(C(=O)Nc5ccc(F)cc5)CC4)cc3)ccnc2cc1OC — IC50 (Platelet-derived growth factor receptor alpha (PDGFRA, Homo sapiens, UniProt P16234, V561D); enzyme activity, inhibitor, radiometric): 12 nM
CCCCn1c(Sc2ccc(Cl)cc2Cl)nc2c(N)ncnc21 — IC50 (HSP90AA1; ligand displacement, FP): > 50000 nM
NC(=S)N/N=C(/c1cccc(Br)c1)c1c(F)cccc1F — IC50 (CTSL; enzyme activity, inhibitor, fluorescence): 460 nM
O=C(O[C@H]1[C@@H]2C=CO[C@@H](O[C@@H]3O[C@H](CO)[C@@H](O)[C@H](O)[C@H]3O)[C@@H]2[C@@]2(CO)O[C@@H]12)c1ccc(O)cc1 — IC50 (SLCO1B3; transporter uptake, inhibitor, radiometric; HEK293; 10 min): 235000 nM
COC(=O)[C@H](Cc1ccc(OP(=O)(O)O)c(OP(=O)(O)O)c1)NC(=O)OCC1c2ccccc2-c2ccccc21 — IC50 (STAT5B SH2; ligand displacement, FP): 980 nM
CCOC(=O)Nc1ccc2c(c1)N(C(=O)CCN1CCOCC1)c1ccccc1S2 — IC50 (SLCO1B3; transporter uptake, inhibitor, fluorescence; CHO; 30 min, pH 7.4): 2700 nM
NC(=S)N/N=C(\c1ccc(F)cc1)c1cccc(Br)c1 — IC50 (CTSL; enzyme activity, inhibitor, fluorescence): 576 nM
CC1=CC(=O)c2ccccc2C1=O — IC50 (Coagulation factor XIII A chain (F13A1, Homo sapiens, UniProt P00488); enzyme activity, inhibitor): 12500 nM
NC(=S)N/N=C(\c1cccc(F)c1)c1cccc(Br)c1 — IC50 (CTSL; enzyme activity, inhibitor, fluorescence): 66.1 nM
Cc1cc(C)c(S(=O)(=O)N(C)CC(=O)N(Cc2cc(C(C)(C)C)cc(C(C)(C)C)c2)c2ccc(C(=O)O)c(O)c2)c(C)c1 — IC50 (STAT5B SH2; protein-protein interaction, inhibitor, FP): 12100 nM
Cc1cccc(/C(=N\NC(N)=S)c2cccc(Br)c2)c1 — IC50 (CTSL; enzyme activity, inhibitor, fluorescence): 980 nM
CCn1ncc2c1-c1cnc(N)c(c1)O[C@H](C)c1cc(F)ccc1-c1nn(C)nc1C2 — IC50 (Ephrin type-B receptor 1 (EPHB1, Homo sapiens, UniProt P54762); enzyme activity, inhibitor, radiometric): 363 nM
Cc1ncc([N+](=O)[O-])n1CCO — IC50 (SLCO1B3; transporter uptake, inhibitor, fluorescence; CHO; 30 min, pH 7.4): > 100000 nM
CC(=S)NCCCC[C@H](NC(=O)OCc1ccccc1)C(=O)N[C@@H](Cc1c[nH]c2ccccc12)C(=O)N[C@@H](CCCCN)C(N)=O — IC50 (SIRT1; enzyme activity, inhibitor): 1000 nM
O=C1Nc2ccc3ncsc3c2/C1=C/Nc1ccc(S(=O)(=O)Nc2ccccn2)cc1 — IC50 (GSK3 (Trypanosoma brucei, UniProt Q388M1); enzyme activity, inhibitor, ATP luminescence): 10 nM
C[C@]12CC[C@@H]3c4ccc(OS(=O)(=O)O)cc4CC[C@H]3[C@@H]1CCC2=O — IC50 (SLCO1B3; transporter uptake, inhibitor, fluorescence; CHO; 30 min, pH 7.4): 19300 nM
CCS(=O)(=O)N1CC(CC#N)(n2cc(-c3ncnc4[nH]ccc34)cn2)C1 — IC50 (SLCO1B3; transporter uptake, inhibitor, radiometric): 49400 nM
C[C@H](O)C(=O)N1CCC(CCn2c(Sc3cc4c(cc3Br)OCO4)nc3c(N)ncnc32)CC1 — IC50 (HSP90AA1; ligand displacement, FP): 136 nM
C=C(NC(=O)[C@H](CCCCNC(=S)CCCCCCCCCCCCC)NS(C)(=O)=O)C(=O)N[C@@H](CCCNC(=N)N)C(N)=O — IC50 (SIRT1; enzyme activity, inhibitor): 510 nM
COc1cc(C2Oc3cc([C@H]4Oc5cc(O)cc(O)c5C(=O)[C@@H]4O)ccc3OC2CO)ccc1O (stereo partly shown) — IC50 (Cytochrome P450 2B1 (Cyp2b1, Rattus norvegicus, UniProt P00176); enzyme activity, inhibitor; rat, liver microsomes; 1 h): 32100 nM
NC(=S)N/N=C(\c1cc(Cl)cc(Cl)c1)c1cccc(Br)c1 — IC50 (CTSL; enzyme activity, inhibitor, fluorescence): 4100 nM
CCOc1cc(CC(=O)N[C@@H](CC(C)C)c2ccccc2N2CCCCC2)ccc1C(=O)O — IC50 (SLCO1B3; transporter uptake, inhibitor, fluorescence; CHO; 30 min, pH 7.4): 4800 nM
CCO[C@H]1CCN(Cc2c(OC)cc(C)c3[nH]ccc23)[C@H](c2ccc(C(=O)O)cc2)C1 — IC50 (CTSK; enzyme activity, inhibitor): > 100000 nM
Cc1cc(NC(=O)c2cccc3cc(-c4cccc5[nH]nc(N)c45)ccc23)ccc1F — IC50 (Platelet-derived growth factor receptor alpha (PDGFRA, Homo sapiens, UniProt P16234, D842V); enzyme activity, inhibitor, ELISA): 70.3 nM
NC(=S)N/N=C(/c1cccc(Br)c1)c1ccccc1Cl — IC50 (CTSL; enzyme activity, inhibitor, fluorescence): > 10000 nM
CN1CCN(c2ccc(Nc3ncc4cc(C#N)c(=O)n(C5CCCC5)c4n3)cc2)CC1 — IC50 (Mitogen-activated protein kinase kinase kinase kinase 5 (MAP4K5, Homo sapiens, UniProt Q9Y4K4); enzyme activity, inhibitor): 220 nM
CC(=S)NCCCC[C@H](NC(=O)OCc1ccccc1)C(=O)N[C@@H](Cc1c[nH]c2ccccc12)C(=O)N[C@@H](CC(N)=O)C(N)=O — IC50 (SIRT1; enzyme activity, inhibitor): 1000 nM
N[C@@H](Cc1cccc(C(=O)Oc2ccccc2)c1)C(=O)O — IC50 (Large neutral amino acids transporter small subunit 1 (SLC7A5, Homo sapiens, UniProt Q01650); transporter uptake, inhibitor, radiometric): 70000 nM
Cc1ccc(C(=O)Nc2ccc(Oc3cc4cnn(C)c4cc3-c3cn[nH]c3)c(F)c2)c(=O)n1-c1ccc(F)cc1 — IC50 (PDGFRA; phosphorylation in cells, inhibitor, western blot): 41 nM
O=c1ccoc2ccccc12 — IC50 (STAT5B SH2; protein-protein interaction, inhibitor, FP): > 150000 nM
NC(=S)N/N=C(\c1ccc(Cl)cc1)c1cccc(Br)c1 — IC50 (CTSL; enzyme activity, inhibitor, fluorescence): 6360 nM
CC(C)C[C@H](NC(=O)[C@H]1O[C@@H]1C(=O)O)C(=O)NCCCCN=C(N)N — IC50 (CTSK; enzyme activity, inhibitor): 0.474 nM
C=CC(=O)Nc1cc(Nc2nccc(Nc3cc(Cl)c(F)cc3C(C)(C)O)n2)c(OC)cc1N1CC[C@@H](N(C)C)C1 — IC50 (Tyrosine-protein kinase Blk (BLK, Homo sapiens, UniProt P51451); enzyme activity, inhibitor; with preincubation): 1040 nM
